One compound from ChEMBL document CHEMBL4152363, “Andrographolide derivative as STAT3 inhibitor that protects acute liver damage in mice” (Bioorg Med Chem, 2018) can be followed below.

Molecules are shown by their SMILES. Activity calls are given as the source filed them. The calls are words filed in the database; no cut-off is given here.

Data set [1] has as its target T1, Signal transducer and activator of transcription 3 (Homo sapiens, UniProt P40763). The data set is described as follows: Inhibition of […] activation in human AD293 cells incubated […] for 16 hrs followed by compound addition measured after 4 hrs by luciferase reporter gene assay. The data set is classed as cell-based. Background: A reporter such as luciferase makes a cellular process visible.

The subject of another data set is AD293. The data set is described as follows: Cytotoxicity against human AD293 cells. To be noted: ad293. The data set is classed as cell-based. An outline of the steps:
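AD-293 or HeLa cells grown in high-glucose DMEM with 10% FBS and 1% penicillin-streptomycin; compound exposure 24 h; cytotoxicity reported as CC10.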

Data set [2] has as its target T1, Signal transducer and activator of transcription 3. The data set is described as follows: Inhibition of IFNgamma-stimulated STAT3 activation in human HeLa cells incubated with IFNgamma for 16 hrs followed by compound addition measured after 24 hrs by luciferase reporter gene assay. The data set is classed as cell-based. The gist of the method:
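AD-293 or HeLa cells in DMEM/10% FBS stimulated with 20 pg/mL IFN-γ; compound treatment 24 h; luciferase activity measured in cell extracts; EC50 derived.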

For data set [3] the target is unchanged. The data set is described as follows: Inhibition of […] activation in human HeLa cells incubated […] for 16 hrs followed by compound addition measured after 4 hrs by luciferase reporter gene assay. The data set is classed as cell-based. The gist of the method: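 NF-κB pathway in AD-293 or HeLa cells stimulated with 50 ng/mL TNF-α; compound treatment 4 h; luciferase activity read from cell extracts; EC50 derived.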

For data set [4] the target is unchanged. The data set is described as follows: Inhibition of IFNgamma-stimulated STAT3 phosphorylation at Tyr705 residues in human AD293 cell lysates incubated with IFNgamma followed by compound addition at 10 uM by Western blot analysis. An outline of the steps: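 AD-293 cells treated with 1 μg/mL IFN-γ alone or with compounds at 10 μM; phospho- and total STAT1 and STAT3 assessed by western blot; representative of at least three independent experiments.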
A general note: Immunoblotting shows a protein as a band on a membrane.

For data set [5] the target is unchanged. The data set is described as follows: Inhibition of IFNgamma-stimulated GFP/FLAG-tagged STAT3 dimerization in human AD293 cells at 10 uM incubated for 6 hrs by Western blot analysis. The data set is classed as cell-based. An outline of the steps: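 AD-293 cells co-transfected 48 h with GFP- and FLAG-tagged STAT3 plasmids, then IFN-γ with or without compound for 6 h; 100 μg lysate (RIPA) immunoprecipitated with anti-FLAG and protein G beads; blots probed for GFP and FLAG, chemiluminescent detection.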

For data set [6] the target is unchanged. The data set is described as follows: Inhibition of DNA binding activity of STAT3 in human AD293 cells up to 40 uM. The data set is classed as cell-based. The gist of the method: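 STAT3 DNA binding measured with TransAM STAT family ELISA kit per manufacturer; competition control with threefold free oligo; mean ± SD of three separate experiments.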
The test system of data set [7] is Mus musculus. The data set is described as follows: Toxicity in Balb/c mouse assessed as change in body weight at 30 mg/kg, po qd for 7 days. The data set is classed as organism-based. To be noted: in vivo, 168 h. An outline of the steps:
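Male BalB/C mice (20–25 g, 6–8 weeks, 1-week acclimation) dosed orally 30 mg/kg once daily 7 days, then subcutaneous CCl4 (40% in olive oil, 10 ml/kg); body weight tracked during treatment; S.E.M.; two independent experiments, n=5.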

The subject of data set [8] is Mus musculus. The data set is described as follows: Hepatoprotective activity against CCL4-induced acute liver damage in Balb/c mouse assessed as increase in number of Ki67 positive cells at 30 mg/kg, po qd for 7 days measured after 16 hrs post CCL4 challenge by hematoxylin staining based immunohistochemistry method. Type of data set: functional, organism-based. The gist of the method:
(§1)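 Liver sections from mice dosed orally 30 mg/kg daily 7 days then sc CCl4, killed 16 h after; H2O2 block, goat serum/BSA/gelatin blocking 1 h RT, primary antibody (α-SMA, Ki67, PCNA or STAT3) 4 °C overnight, HRP secondary, DAB, hematoxylin counterstain; >30 fields at 400× quantified; n=5.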

Data set [9] has as its system Mus musculus. The data set is described as follows: Antifibrotic activity in CCL4-induced acute liver damage Balb/c mouse model assessed as decrease in alpha-SMA expression in areas surrounding blood vessels at 30 mg/kg, po qd for 7 days measured after 16 hrs post CCL4 challenge by masson trichome staining based assay. The data set is classed as functional, organism-based. To be noted: in the assay text read “immunohistochemistry” for “masson trichome staining based assay”. An outline of the steps:
as §1

Data set [10] concerns Mus musculus. The experiment in a line: Reduction in MMP10 mRNA expression level in CCL4-induced acute liver damage in Balb/c mouse at 30 mg/kg, po qd for 7 days measured after 16 hrs post CCL4 challenge by qRT-PCR method. Type of data set: functional, organism-based. An outline of the steps: (§2)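 Mice given 30 mg/kg orally once daily 7 days before sc CCl4 (40% in olive oil, 10 ml/kg); livers harvested 16 h later, PBS-washed, stored at −70 °C for RNA extraction and transcript quantification; n=5, two independent experiments.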
A general note: In qPCR the cycle at which signal appears reflects the starting amount.

Data set [11] relates to Mus musculus. The experiment in a line: Reduction in MMP13 mRNA expression level in CCL4-induced acute liver damage in Balb/c mouse at 30 mg/kg, po qd for 7 days measured after 16 hrs post CCL4 challenge by qRT-PCR method. The data set is classed as functional, organism-based. The gist of the method:
as §2

The subject of data set [12] is Mus musculus. The data set is described as follows: Reduction in Col1a1 mRNA expression level in CCL4-induced acute liver damage in Balb/c mouse at 30 mg/kg, po qd for 7 days measured after 16 hrs post CCL4 challenge by qRT-PCR method. The data set is classed as functional, organism-based. An outline of the steps: as §2
Data set [13] relates to Mus musculus. The data set is described as follows: Reduction in Col3a1 mRNA expression level in CCL4-induced acute liver damage in Balb/c mouse at 30 mg/kg, po qd for 7 days measured after 16 hrs post CCL4 challenge by qRT-PCR method. Type of data set: functional, organism-based. An outline of the steps:
as §2

For data set [14], the system named is Mus musculus. The experiment in a line: Antiinflammatory activity in CCL4-induced acute liver damage Balb/c mouse model assessed as decrease in serum IL-6 levels at 30 mg/kg, po qd for 7 days measured after 16 hrs post CCL4 challenge. Type of data set: functional, organism-based. An outline of the steps: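 BalB/C males dosed orally 30 mg/kg daily for 7 days, then sc CCl4 (40% in olive oil, 10 ml/kg); serum collected 16 h post-CCl4 after CO2 anaesthesia, stored at −70 °C until IL-6, MCP-1 or TGF-β analysis; n=5.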

The subject of data set [15] is Mus musculus. The data set is described as follows: Reduction in SMAD3 mRNA expression level in liver of CCL4-induced acute liver damage in Balb/c mouse at 30 mg/kg, po qd for 7 days measured after 16 hrs post CCL4 challenge by qRT-PCR method. Type of data set: functional, organism-based. An outline of the steps: as §2
The target of data set [16] is T1, Signal transducer and activator of transcription 3. The experiment in a line: Inhibition of STAT3 in human AD293 cells assessed as decrease in TGFbeta-stimulated SMAD2/3 activation up to 10 uM incubated for 16 hrs by luciferase reporter gene assay relative to control. The data set is classed as cell-based. An outline of the steps:
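AD-293 cells carrying SMAD2/3 promoter in pGL4.20 luciferase vector, stimulated with TGF-β 100 ng/ml for 16 h with compound up to 10 µM; luciferase activity measured in cell extracts.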

T1 sequence (P40763 whole entry): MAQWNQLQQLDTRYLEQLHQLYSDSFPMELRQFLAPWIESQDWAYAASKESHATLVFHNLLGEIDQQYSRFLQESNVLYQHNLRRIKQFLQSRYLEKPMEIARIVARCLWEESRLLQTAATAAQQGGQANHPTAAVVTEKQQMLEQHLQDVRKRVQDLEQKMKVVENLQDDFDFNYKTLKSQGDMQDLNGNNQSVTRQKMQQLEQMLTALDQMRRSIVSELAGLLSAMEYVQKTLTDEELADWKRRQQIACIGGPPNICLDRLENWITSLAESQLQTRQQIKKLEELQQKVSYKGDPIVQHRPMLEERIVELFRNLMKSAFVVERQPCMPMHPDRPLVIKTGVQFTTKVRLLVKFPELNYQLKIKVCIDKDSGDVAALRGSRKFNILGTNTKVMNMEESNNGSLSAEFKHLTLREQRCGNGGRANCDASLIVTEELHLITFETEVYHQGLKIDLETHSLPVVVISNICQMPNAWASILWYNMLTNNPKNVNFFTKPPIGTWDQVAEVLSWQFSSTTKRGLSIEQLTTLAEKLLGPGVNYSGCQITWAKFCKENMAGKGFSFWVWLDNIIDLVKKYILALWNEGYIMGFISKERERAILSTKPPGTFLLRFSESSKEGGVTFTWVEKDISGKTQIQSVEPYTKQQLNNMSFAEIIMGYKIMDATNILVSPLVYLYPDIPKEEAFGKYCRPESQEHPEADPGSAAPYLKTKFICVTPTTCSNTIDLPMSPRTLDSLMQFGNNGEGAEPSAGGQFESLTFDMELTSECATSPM

As a reminder, the EC50 is the concentration at which the effect is half-maximal. Low values mean an effect from little substance, high ones a need for much substance. In general, inhibition refers to how much of the control response was suppressed. Consider `CC(C)(C)[Si](C)(C)O[C@@H]1COC(=O)/C1=C/C[C@@H]1[C@]2(CC[C@H]3[C@@]1(C)CCC(=O)[C@@]3(C)CO)CO2`, for which the results for the EC50 in [1], in [2] and in data set [3] were > 10 µM, 5.9 µM and > 10 µM, respectively. Moreover, in the data set with AD293, the CC10 was > 10 µM. For the same compound, the inhibition in data set [4] was > 50%; in data set [16] it was < 50%. Besides, in data set [5], the inhibition entry was “Active”. The inhibition result in data set [6] is “inactive”. For the same compound, the Activity entry with Mus musculus [7] is “Non-Toxic”. Also, the result in the data set with Mus musculus [8], in the data set with Mus musculus [9], in the data set with Mus musculus [10], in the data set on Mus musculus [11] and with Mus musculus [14] was Active. Moreover, the result in the data set on Mus musculus [12], in the data set on Mus musculus [13] and in the data set on Mus musculus [15] was inactive.
